{
  "source": "ChEMBL document CHEMBL1150046",
  "about": "“Three new cyclic peroxides from the marine sponge Plakortis aff simplex” (2003)",
  "assay_type_in_all_cases": "functional",
  "key": {"LoVo [1]": {"tested_on": "LoVo", "test": "Growth inhibition of human LoVo after 72 hrs by SRB assay", "procedure,_shortened": "(§1)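 Cells kept in RPMI 1640 with 10% FBS, 2 mM L-glutamine, penicillin and streptomycin at 37 °C, 5% CO2. They were seeded at 5000 per well and allowed to attach in drug-free medium (24 h; also stated as 18 h). Compound dilutions in DMSO/EtOH were added for 72 h. Cells were fixed with cold TCA, stained with SRB, solubilised in Tris and read at 490 nm.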"}, "K562": {"tested_on": "K562", "test": "Growth inhibition of human K562 cells after 72 hrs by SRB assay", "conditions": "K562, 72 h", "procedure,_shortened": "as §1"}, "LNCaP": {"tested_on": "LNCaP", "test": "Growth inhibition of human LNCAP cells after 72 hrs by SRB assay", "procedure,_shortened": "as §1"}, "[2]": {"test": "Growth inhibition of human IGROV-ET cells after 72 hrs by SRB assay", "procedure,_shortened": "as §1"}, "PANC-1": {"tested_on": "PANC-1", "test": "Growth inhibition of human PANC1 cells after 72 hrs by SRB assay", "conditions": "PANC-1, 72 h", "procedure,_shortened": "as §1"}, "LoVo [3]": {"tested_on": "LoVo", "test": "Growth inhibition of human Doxorubicin-resistant LoVo cells after 72 hrs by SRB assay", "procedure,_shortened": "as §1"}, "SK-OV-3": {"tested_on": "SK-OV-3", "test": "Growth inhibition of human SKOV3 cells after 72 hrs by SRB assay", "conditions": "SK-OV-3, 72 h", "procedure,_shortened": "as §1"}, "SK-BR-3": {"tested_on": "SK-BR-3", "test": "Growth inhibition of human SKBR3 cells after 72 hrs by SRB assay", "conditions": "SK-BR-3, 72 h", "procedure,_shortened": "as §1"}, "[4]": {"test": "Growth inhibition of human IGROV cells after 72 hrs by SRB assay", "procedure,_shortened": "as §1"}, "DU-145": {"tested_on": "DU-145", "test": "Growth inhibition of human DU145 cells after 72 hrs by SRB assay", "conditions": "DU-145, 72 h", "procedure,_shortened": "as §1"}, "SK-MEL-28": {"tested_on": "SK-MEL-28", "test": "Growth inhibition of human SK-MEL-28 cells after 72 hrs by SRB assay", "conditions": "SK-MEL-28, 72 h", "procedure,_shortened": "as §1"}, "HT-29": {"tested_on": "HT-29", "test": "Growth inhibition of human HT-29 cells after 72 hrs by SRB assay", "conditions": "HT-29, 72 h", "procedure,_shortened": "as §1"}, "A549": {"tested_on": "A549", "test": "Growth inhibition of human A549 after 72 hrs by SRB assay", "conditions": "A549, 72 h", "procedure,_shortened": "as §1"}, "[5]": {"conditions": "read-out: LC50 (the source's name)"}},
  "data": [
    {"smiles": "C[C@]1(CCCCCCCCCCc2ccccc2)C[C@](C)(CC(=O)O)OO1", "note": "[ANDAVADOIC ACID]", "values": [
      {"measurement": "GI50", "setting": "LoVo [1]", "result": 635, "unit": "nM"},
      {"measurement": "TGI", "setting": "LoVo [1]", "result": 1210, "unit": "nM"},
      {"measurement": "CC50", "setting": "LoVo [1]; [5]", "result": 2310, "unit": "nM"},
      {"measurement": "GI50", "setting": "K562", "result": 497, "unit": "nM"},
      {"measurement": "TGI", "setting": "K562", "result": 1010, "unit": "nM"},
      {"measurement": "CC50", "setting": "K562; [5]", "result": 2070, "unit": "nM"},
      {"measurement": "GI50", "setting": "LNCaP", "result": 478, "unit": "nM"},
      {"measurement": "TGI", "setting": "LNCaP", "result": 863, "unit": "nM"},
      {"measurement": "CC50", "setting": "LNCaP; [5]", "result": 1560, "unit": "nM"},
      {"measurement": "GI50", "setting": "[2]", "result": 133, "unit": "nM"},
      {"measurement": "TGI", "setting": "[2]", "result": 390, "unit": "nM"},
      {"measurement": "CC50", "setting": "[2]; [5]", "result": 1340, "unit": "nM"},
      {"measurement": "GI50", "setting": "PANC-1", "result": 526, "unit": "nM"},
      {"measurement": "TGI", "setting": "PANC-1", "result": 961, "unit": "nM"},
      {"measurement": "CC50", "setting": "PANC-1; [5]", "result": 1750, "unit": "nM"},
      {"measurement": "GI50", "setting": "LoVo [3]", "result": 539, "unit": "nM"},
      {"measurement": "TGI", "setting": "LoVo [3]", "result": 951, "unit": "nM"},
      {"measurement": "CC50", "setting": "LoVo [3]; [5]", "result": 1680, "unit": "nM"},
      {"measurement": "GI50", "setting": "SK-OV-3", "result": 698, "unit": "nM"},
      {"measurement": "TGI", "setting": "SK-OV-3", "result": 1120, "unit": "nM"},
      {"measurement": "CC50", "setting": "SK-OV-3; [5]", "result": 1810, "unit": "nM"},
      {"measurement": "GI50", "setting": "SK-BR-3", "result": 914, "unit": "nM"},
      {"measurement": "TGI", "setting": "SK-BR-3", "result": 1690, "unit": "nM"},
      {"measurement": "CC50", "setting": "SK-BR-3; [5]", "result": 2660, "unit": "nM"},
      {"measurement": "GI50", "setting": "[4]", "result": 102, "unit": "nM"},
      {"measurement": "TGI", "setting": "[4]", "result": 261, "unit": "nM"},
      {"measurement": "CC50", "setting": "[4]; [5]", "result": 1830, "unit": "nM"},
      {"measurement": "GI50", "setting": "DU-145", "result": 627, "unit": "nM"},
      {"measurement": "TGI", "setting": "DU-145", "result": 991, "unit": "nM"},
      {"measurement": "CC50", "setting": "DU-145; [5]", "result": 1560, "unit": "nM"},
      {"measurement": "GI50", "setting": "SK-MEL-28", "result": 698, "unit": "nM"},
      {"measurement": "TGI", "setting": "SK-MEL-28", "result": 1140, "unit": "nM"},
      {"measurement": "CC50", "setting": "SK-MEL-28; [5]", "result": 1860, "unit": "nM"},
      {"measurement": "GI50", "setting": "HT-29", "result": 643, "unit": "nM"},
      {"measurement": "TGI", "setting": "HT-29", "result": 1130, "unit": "nM"},
      {"measurement": "CC50", "setting": "HT-29; [5]", "result": 1980, "unit": "nM"},
      {"measurement": "GI50", "setting": "A549", "result": 714, "unit": "nM"},
      {"measurement": "TGI", "setting": "A549", "result": 1290, "unit": "nM"},
      {"measurement": "CC50", "setting": "A549; [5]", "result": 2330, "unit": "nM"}
    ]}
  ]
}
